# Source: PubChem BioAssay (several laboratories)
# A selection: hits, their analogues and other compounds. The true share with any hit is near 3.1%.
# ADAM17 inh: ADAM17 inhibitors, primary screen, biochemical, QFRET. AID 720648, 2013. inhibition, % at 6.95 µM. Disintegrin and metalloproteinase domain-containing protein 17 (Homo sapiens), P78536. recombinant ADAM17, EDANS/DABCYL FRET peptide cleavage. actives 0.83% (n = 370,000);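 active means inhibition above the mean of compounds lying between control limits plus 3 SD, set per campaign, cut at about 8.5% in these data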
# Target sequence (P78536 215-824 limits assumed): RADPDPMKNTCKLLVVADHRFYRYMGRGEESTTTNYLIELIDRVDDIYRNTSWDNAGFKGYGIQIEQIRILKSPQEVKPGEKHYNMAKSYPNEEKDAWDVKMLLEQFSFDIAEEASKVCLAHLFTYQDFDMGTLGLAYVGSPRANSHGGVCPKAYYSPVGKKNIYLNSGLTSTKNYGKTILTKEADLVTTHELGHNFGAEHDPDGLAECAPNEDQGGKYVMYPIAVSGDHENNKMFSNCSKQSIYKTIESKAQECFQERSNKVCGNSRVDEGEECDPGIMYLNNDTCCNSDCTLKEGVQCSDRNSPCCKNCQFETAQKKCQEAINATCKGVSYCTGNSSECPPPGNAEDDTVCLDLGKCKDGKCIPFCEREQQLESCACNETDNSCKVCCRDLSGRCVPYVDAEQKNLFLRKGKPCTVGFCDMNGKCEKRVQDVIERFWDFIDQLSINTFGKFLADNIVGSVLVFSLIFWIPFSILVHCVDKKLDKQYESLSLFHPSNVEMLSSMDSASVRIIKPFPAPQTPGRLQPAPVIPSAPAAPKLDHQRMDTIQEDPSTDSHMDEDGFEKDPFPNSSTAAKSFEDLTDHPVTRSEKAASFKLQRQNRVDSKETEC
# aDG glyco up: activators of alpha-DG glycosylation, primary screen, uHTS, Pro5-aDG cells, AlphaScreen | activation, % at 10 µM | alpha-DG glycosylation AlphaScreen (IIH6); 0% Pro5, 100% B10-LARGE cell signal | AID 624168, 2012 | actives 0.22% (n = 360,000);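 active means activation of at least 8% versus controls, or a plate z-score of at least 8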;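 further: Pro5 are CHO cells carrying HIG-tagged alpha-DG that lacks glycosylation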
# V-ATPase pH: regulators of yeast V-ATPase proton pumping, primary screen, pHLuorin cytosolic pH fluorescence; S. cerevisiae; response, % at 10 µM; actives 0.37% (n = 350,000); in the data active means response mostly above about 7.3%, no sharp cut-off; inactive means mostly below about 5.4%; further: actives read high
# Hep lipid drop: inhibitors of hepatocyte lipid droplet formation, primary screen, imaging, high-throughput imaging, BODIPY stain; AML12 mouse hepatocytes, oleate lipid droplets; actives 0.4% (n = 240,000); inhibition, % at 6.5 µM;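 active means lipid droplet intensity inhibited by at least 50%, with more than 500 cells counted; inconclusive means wells with under 300 cells, treated as cytotoxic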
#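 Test system: AML12 mouse liver cells; schedule: overnight exposure; technique: high-content imaging of BODIPY-stained droplets and DAPI nuclei; read-out: % inhibition of corrected integrated BODIPY droplet signal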
# MPTP inh: mitochondrial permeability transition pore inhibitors, primary screen, biochemical, isolated mouse mitochondria, absorbance; inhibition, % at 10 µM; actives 1.4% (n = 360,000); Ca2+ swelling absorbance, 30 min; AID 602449, 2012;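 active means inhibition of 50% or more, scaled per plate between neutral and stimulator controls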
# ADAM10 inh: human ADAM10 inhibitors, primary screen, biochemical, QFRET, HTS; recombinant ADAM10, EDANS/DABCYL FRET peptide cleavage, 3 h; inhibition, % at 7 µM; AID 720582, 2013; actives 0.62% (n = 370,000); Disintegrin and metalloproteinase domain-containing protein 10 (Homo sapiens), O14672;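 active means inhibition above a per-campaign cutoff equal to the mean of compounds falling between control-based bounds plus 3 SD, cut at about 20% in these data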
# Hits are given with their value; i = inactive; ? = inconclusive; nt = not tested or not shown.
SMILES,ADAM17 inh,aDG glyco up,V-ATPase pH,Hep lipid drop,MPTP inh,ADAM10 inh
COc1ccc(C(CCOC(=O)Oc2ccccc2)c2cc(OC)cc(OC)c2)cc1 (stereo unspecified),i,nt,nt,nt,nt,i
CC(C)[C@H](NC(=O)[C@H](Cc1ccccc1)NC(=O)OC(C)(C)C)C(=O)N1CCC2CCN(S(=O)(=O)c3ccccc3)CC21 (stereo partly specified),i,nt,nt,nt,nt,i
COc1ccc(S(=O)(=O)N2CCc3ccccc3C2)cc1OC,i,i,i,nt,i,21
CCN(CC)CCCn1c(C)cc2c(c1=O)C(c1cccc(Cl)c1)C(C#N)=C(N)O2 (stereo unspecified),i,i,36,i,i,i
COc1cc(C(=O)Nc2cccnc2)cc(OC)c1OC,i,i,i,i,i,i
COc1ccc(C)cc1NC(=S)N1CC(C)OC(C)C1 (stereo unspecified),i,i,15,i,i,i
Cc1ccc(CNC(=O)c2ccc(N3CCC4(CC3)CC(c3ccccc3)=NO4)c(NC(=O)c3ccccc3)c2)cc1,i,i,i,nt,i,i
O=C(COC(=O)c1cccc(Cl)c1)NCCN1C(=O)CSC1=O,i,i,16,i,i,i
Cc1ccccc1-c1nnc2n1N=C(c1ccc(O)c(O)c1)CS2,i,nt,nt,nt,nt,i
CCNS(=O)(=O)c1ccc(NC(=O)c2cccnc2)cc1,i,17,i,i,i,i
CCCCCCCCN1C(=O)[C@@H](CC(=O)NCCCN2CCCC2=O)C[C@@]2(C(=O)OC)C1=C[C@H](COCc1ccccc1)O[C@@H]2C,i,nt,nt,nt,nt,i
CCOc1ccc(S(=O)(=O)Nc2ccc(C(=O)N(CC)CC(=O)NCc3cccs3)cc2)cc1,i,i,i,nt,i,i
CCCNC(=O)c1ccc2c(c1)C1C3CCC(C3)C1C(c1ccccc1)N2 (stereo unspecified),i,i,19,i,i,i
CCc1noc(C)c1C(=O)N(CC)c1nc2c(C)cccc2s1,i,i,i,nt,i,i
COP(=O)(CC(=O)C(Cc1ccccc1)NC(=O)OC(C)(C)C)OC (stereo unspecified),i,nt,nt,nt,nt,i
Cc1cc(C)n(C(CC(=O)N2CCc3ccccc3C2)C(=O)O)n1 (stereo unspecified),i,i,16,nt,i,i
CC(Oc1ccc(Cl)cc1Cl)c1nc(-c2ccc(NC(=O)c3cccnc3)cc2)no1 (stereo unspecified),i,14,i,i,i,i
O=c1cc(N2CCN(c3cccc(C(F)(F)F)c3)CC2)[nH]c(=O)n1C1CCCCC1,i,nt,nt,nt,nt,i
CC(=O)CC[C@@H]1CC[C@]2(CCCN(S(C)(=O)=O)C2)O1,i,nt,nt,nt,nt,i
O=C(CCc1ccc(O)cc1)c1c(O)cc(O)cc1O,i,i,i,i,i,i
Cc1ccc(CCNS(=O)(=O)c2ccc3c(c2)C(C)(C)C(=O)N3C)cc1,i,i,25,i,i,i
O=C(CC1CCCC1)N1CCN(S(=O)(=O)c2ccccc2)CC1,i,i,668,nt,i,i
CC(=O)OC12CCCN(C1)/C(=C/c1ccccc1)C2 (stereo unspecified),i,nt,nt,nt,nt,i
CN(C1CCCCC1)S(=O)(=O)c1ccc(NC(=O)c2ccc(Br)o2)cc1,i,i,i,i,i,20
O=C(C1=C[C@@H](c2ccc(C(F)(F)F)cc2)C[C@@H](OCc2ccc(CO)cc2)O1)N1CCN(Cc2ccc3c(c2)OCO3)CC1,i,i,i,i,i,28
CCOC(=O)[C@@]12CN(C(=O)OC(C)(C)C)CC=C1N(Cc1ccc(OC)cc1)C(=O)[C@H]2CC(=O)N1CCOCC1,i,nt,nt,nt,nt,i
CCOC(=O)c1c(NC(=O)c2ccncc2)sc(C)c1C,i,i,i,i,i,i
O=C(Cc1ccccc1)Nc1scc(-c2ccccc2)c1C(=O)N1CCOCC1,nt,i,i,i,i,nt
C=CCC[C@H](Cc1ccc(F)cc1)C(=O)OC[C@@H](NC(=O)[C@@H](CC=C)CC(=O)N[C@@H](CO)Cc1ccccc1)C(C)(C)C,i,i,i,nt,i,20
